Assay results published in ChEMBL document CHEMBL2040734, “Benzothiazoles: search for anticancer agents” (2012).

Assays:
Assay type in all cases: functional
[1] = tested on: MCF7; experiment: Cytotoxicity against human MCF7 cells assessed as cell growth at 0.01 uM after 48 hrs by sulforhodamine B assay; settings: MCF7, 48 h, read-out: Activity
[2] = tested on: BT-549; experiment: Cytotoxicity against human BT549 cells assessed as cell growth at 0.01 uM after 48 hrs by sulforhodamine B assay; settings: BT-549, 48 h, read-out: Activity
Outline: (§1)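 NCI-60 five-dose screen. Cells were grown in RPMI 1640 with 5% FBS and 2 mM L-glutamine and preincubated 24 h. Compound (DMSO stock) was tested at 0.01, 0.1, 1, 10 and 100 µM for 48 h at 37 °C. Cells were fixed in situ with cold TCA (final 10%) and stained with 0.4% SRB. A515 was read, and percent growth was calculated against time-zero and control plates.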

[3] = tested on: SR; experiment: Cytotoxicity against human SR cells assessed as cell growth at 0.1 uM after 48 hrs by sulforhodamine B assay; settings: read-out: Activity
[4] = tested on: KM12; experiment: Cytotoxicity against human KM12 cells assessed as cell growth at 0.1 uM after 48 hrs by sulforhodamine B assay; settings: KM12, 48 h, read-out: Activity
[5] = tested on: OVCAR-4; experiment: Cytotoxicity against human OVCAR4 cells assessed as cell growth at 0.1 uM after 48 hrs by sulforhodamine B assay; settings: OVCAR-4, 48 h, read-out: Activity
[6] = tested on: OVCAR-5; experiment: Cytotoxicity against human OVCAR5 cells assessed as cell growth at 0.1 uM after 48 hrs by sulforhodamine B assay; settings: OVCAR-5, 48 h, read-out: Activity
[7] = tested on: PC-3; experiment: Cytotoxicity against human PC3 cells assessed as cell growth at 100 uM after 48 hrs by sulforhodamine B assay; settings: PC-3, 48 h, read-out: Activity
[8] = tested on: OVCAR-5; experiment: Cytotoxicity against human OVCAR5 cells assessed as cell growth at 1 uM after 48 hrs by sulforhodamine B assay; settings: OVCAR-5, 48 h, read-out: Activity
[9] = tested on: NCI/ADR-RES; experiment: Cytotoxicity against human NCI/ADR-RES cells assessed as cell growth at 1 uM after 48 hrs by sulforhodamine B assay; settings: read-out: Activity
[10] = tested on: RXF 393; experiment: Cytotoxicity against human RXF393 cells assessed as cell growth at 1 uM after 48 hrs by sulforhodamine B assay; settings: RXF 393, 48 h, read-out: Activity
[11] = tested on: UO-31; experiment: Cytotoxicity against human UO31 cells assessed as cell growth at 1 uM after 48 hrs by sulforhodamine B assay; settings: UO-31, 48 h, read-out: Activity
[12] = tested on: MCF7; experiment: Cytotoxicity against human MCF7 cells assessed as cell growth at 1 uM after 48 hrs by sulforhodamine B assay; settings: MCF7, 48 h, read-out: Activity
[13] = tested on: BT-549; experiment: Cytotoxicity against human BT549 cells assessed as cell growth at 1 uM after 48 hrs by sulforhodamine B assay; settings: BT-549, 48 h, read-out: Activity; outline: as §1
[14] = tested on: KM12; experiment: Cytotoxicity against human KM12 cells assessed as cell growth at 10 uM after 48 hrs by sulforhodamine B assay; settings: KM12, 48 h, read-out: Activity
[15] = tested on: SW-620; experiment: Cytotoxicity against human SW620 cells assessed as cell growth at 10 uM after 48 hrs by sulforhodamine B assay; settings: SW-620, 48 h, read-out: Activity
[16] = tested on: OVCAR-4; experiment: Cytotoxicity against human OVCAR4 cells assessed as cell growth at 10 uM after 48 hrs by sulforhodamine B assay; settings: OVCAR-4, 48 h, read-out: Activity
[17] = tested on: TK-10; experiment: Cytotoxicity against human TK10 cells assessed as cell growth at 10 uM after 48 hrs by sulforhodamine B assay; settings: TK-10, 48 h, read-out: Activity
[18] = tested on: UO-31; experiment: Cytotoxicity against human UO31 cells assessed as cell growth at 10 uM after 48 hrs by sulforhodamine B assay; settings: UO-31, 48 h, read-out: Activity
[19] = Cytotoxicity against human Hs 578T cells assessed as cell growth at 10 uM after 48 hrs by sulforhodamine B assay; settings: read-out: Activity
Outline: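 Five-dose NCI panel run at 0.01, 0.1, 1, 10 and 100 µM. Cells were in RPMI 1640 with 5% FBS and 2 mM L-glutamine, seeded at 5000–40,000 cells/well and pre-incubated 24 h. Drug was diluted from a DMSO stock into medium with 50 µg/ml gentamicin. Exposure was 48 h at 37 °C, 5% CO2. Cells were fixed with cold TCA and stained with 0.4% SRB, read at 515 nm. Percent growth came from time-zero, control and test absorbances.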

[20] = tested on: CCRF-CEM; experiment: Cytotoxicity against human CCRF-CEM cells assessed as cell growth at 100 uM after 48 hrs by sulforhodamine B assay; settings: read-out: Activity
Outline: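 CCRF-CEM suspension leukemia cells in RPMI 1640 with 5% FBS and 2 mM L-glutamine, plated 24 h before dosing. Five concentrations (0.01–100 µM) were applied from a DMSO stock for 48 h at 37 °C. Settled cells were fixed with 80% TCA (final 16%) and stained with SRB, with read-out at 515 nm. Percent growth was derived from time-zero and control absorbances.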

[21] = tested on: MOLT-4; experiment: Cytotoxicity against human MOLT4 cells assessed as cell growth at 100 uM after 48 hrs by sulforhodamine B assay; settings: MOLT-4, 48 h, read-out: Activity
[22] = tested on: MDA-MB-231; experiment: Cytotoxicity against human MDA-MB-231 cells assessed as cell growth at 10 '-5 M after 48 hrs by sulforhodamine B assay; settings: MDA-MB-231, 48 h, read-out: Activity
[23] = tested on: T47D; experiment: Cytotoxicity against human T47D cells assessed as cell growth at 10 '-5 M after 48 hrs by sulforhodamine B assay; settings: read-out: Activity
[24] = tested on: HL-60(TB); experiment: Growth inhibition of human HL-60(TB) cells after 48 hrs by sulforhodamine B assay; settings: HL-60, 48 h; for CC50: read-out: LC50 (the source's name)
Outline: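 HL-60(TB) suspension cells in RPMI 1640 with 5% FBS and 2 mM L-glutamine were treated for 48 h at five concentrations (0.01–100 µM). Settled cells were fixed with 16% TCA (final), SRB-stained and read at 515 nm. GI50 was the concentration giving (Ti−Tz)/(C−Tz)×100 = 50 from log concentration–growth curves, expressed as ">" if not reached at the top concentration.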

[25] = tested on: KM12; experiment: Growth inhibition of human KM12 cells after 48 hrs by sulforhodamine B assay; settings: KM12, 48 h; for CC50: read-out: LC50 (the source's name)
Outline: (§2)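 Adherent NCI-60 lines were grown in RPMI 1640 with 5% FBS and 2 mM L-glutamine, plated at 5000–40,000 cells/well and preincubated 24 h. They were then exposed to five concentrations (0.01–100 µM, from a DMSO stock) for 48 h at 37 °C, 5% CO2. Cells were fixed with cold TCA (10% final, 60 min, 4 °C) and stained with 0.4% SRB. Dye was solubilized in 10 mM Tris base and A515 read. GI50 was derived from time-zero, control and treated absorbances.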

[26] = tested on: MDA-MB-435; experiment: Growth inhibition of human MDA-MB-435 cells after 48 hrs by sulforhodamine B assay; settings: MDA-MB-435, 48 h; for CC50: read-out: LC50 (the source's name); outline: as §2
[27] = tested on: NCI-H460; experiment: Cytotoxicity against human NCI-H460 cells assessed as cell growth at 0.01 uM after 48 hrs by sulforhodamine B assay; settings: NCI-H460, 48 h, read-out: Activity
[28] = tested on: UACC-257; experiment: Cytotoxicity against human UACC257 cells assessed as cell growth at 0.01 uM after 48 hrs by sulforhodamine B assay; settings: UACC-257, 48 h, read-out: Activity

**Q.** For `Cc1ccc2nc(Nc3c(C)cccc3C)sc2c1`, which growth at 0.01 µM [1] is on record?
**A.** Its growth at 0.01 µM is 90%.

**Q.** And the growth at 0.01 µM [2]?
**A.** The growth at 0.01 µM was 98%.

**Q.** What about the growth at 0.1 µM [3] of the same compound?
**A.** The growth at 0.1 µM was 99%.

**Q.** What about the growth at 0.1 µM [4] of the same compound?
**A.** Its growth at 0.1 µM is 103%.

**Q.** What about the growth at 0.1 µM [5] of the same compound?
**A.** The growth at 0.1 µM was 89%.

**Q.** And the growth at 0.1 µM [6]?
**A.** Its growth at 0.1 µM is 106%.

**Q.** What about the growth at 100 µM [7] of the same compound?
**A.** Its growth at 100 µM is 56%.

**Q.** And the growth at 1 µM [8]?
**A.** Its growth at 1 µM is 79%.

**Q.** What about the growth at 1 µM [9] of the same compound?
**A.** The growth at 1 µM was 40%.

**Q.** And the growth at 1 µM [10]?
**A.** The growth at 1 µM was 52%.

**Q.** And the growth at 1 µM [11]?
**A.** Its growth at 1 µM is 73%.

**Q.** And the growth at 1 µM [12]?
**A.** The growth at 1 µM was 53%.

**Q.** And the growth at 1 µM [13]?
**A.** Its growth at 1 µM is 63%.

**Q.** What about the growth at 10 µM [14] of the same compound?
**A.** Its growth at 10 µM is 30%.

**Q.** And the growth at 10 µM [15]?
**A.** The growth at 10 µM was 22%.

**Q.** And the growth at 10 µM [16]?
**A.** The growth at 10 µM was 55%.

**Q.** What about the growth at 10 µM [17] of the same compound?
**A.** The growth at 10 µM was 71%.

**Q.** And the growth at 10 µM [18]?
**A.** The growth at 10 µM was 49%.

**Q.** And the growth at 10 µM [19]?
**A.** The growth at 10 µM was 40%.

**Q.** And the growth at 100 µM [20]?
**A.** Its growth at 100 µM is 83%.

**Q.** What about the growth at 100 µM [21] of the same compound?
**A.** Its growth at 100 µM is 86%.

**Q.** What about the growth at 10 µM [22] of the same compound?
**A.** Its growth at 10 µM is 47%.

**Q.** And the growth at 10 µM [23]?
**A.** Its growth at 10 µM is 45.8%.

**Q.** And the TGI [24]?
**A.** Its TGI is greater than 100 µM.

**Q.** And the CC50 [24]?
**A.** The CC50 was greater than 100 µM.

**Q.** And the GI50 [25]?
**A.** The GI50 was 1.55 µM.

**Q.** And the TGI [25]?
**A.** The TGI was greater than 100 µM.

**Q.** What about the CC50 [25] of the same compound?
**A.** Its CC50 is greater than 100 µM.

**Q.** And the GI50 [26]?
**A.** Its GI50 is 0.242 µM.

**Q.** And the TGI [26]?
**A.** Its TGI is 0.822 µM.

**Q.** What about the CC50 [26] of the same compound?
**A.** Its CC50 is greater than 100 µM.

**Q.** And the growth at 0.01 µM [27]?
**A.** Its growth at 0.01 µM is 102%.

**Q.** And the growth at 0.01 µM [28]?
**A.** The growth at 0.01 µM was 101%.

**Q.** Which results are given for `Clc1cccc(Cl)c1Nc1nc2cccc(Cl)c2s1`?
**A.** growth at 0.01 µM [1]: 90%; growth at 0.01 µM [2]: 102%; growth at 0.1 µM [3]: 101%; growth at 0.1 µM [4]: 101%; growth at 0.1 µM [5]: 83%; growth at 0.1 µM [6]: 92%; growth at 100 µM [7]: -74%; growth at 1 µM [8]: 79%; growth at 1 µM [9]: 36%; growth at 1 µM [10]: 45%; growth at 1 µM [11]: 26%; growth at 1 µM [12]: 46%; growth at 1 µM [13]: 79%; growth at 10 µM [14]: -96%; growth at 10 µM [15]: -86%; growth at 10 µM [16]: -90%; growth at 10 µM [17]: -86%; growth at 10 µM [18]: -91%; growth at 10 µM [19]: -41%; growth at 100 µM [20]: -12%; growth at 100 µM [21]: -23%; growth at 10 µM [22]: -66.8%; growth at 10 µM [23]: -4.9%; GI50 [24]: 1.32 µM; TGI [24]: 3.75 µM; CC50 [24]: 20.6 µM; GI50 [25]: 1.2 µM; TGI [25]: 2.48 µM; CC50 [25]: 5.15 µM; GI50 [26]: 0.813 µM; TGI [26]: 2.38 µM; CC50 [26]: 6.05 µM; growth at 0.01 µM [27]: 102%; growth at 0.01 µM [28]: 102%
